Laboratory results taken from ChEMBL document CHEMBL4265954, “Discovery of potent liver-selective stearoyl-CoA desaturase-1 (SCD1) inhibitors, thiazole-4-acetic acid derivatives, for the treatment of diabetes, hepatic steatosis, and obesity” (Eur J Med Chem, 2018).
pIC50: −log10 of the molar value. Converted amounts (≈) assume the structure as drawn.

How the values were obtained:
[1] = target: T1, Stearoyl-CoA desaturase (Homo sapiens, UniProt O00767); assay: Inhibition of recombinant human SCD1 expressed in baculovirus expression system assessed as reduction in [3H]H2O production using stearoyl [9,10-3H]CoA as substrate in presence of NADH incubated for 30 mins by scintillation counting method
T1 sequence (O00767 whole entry): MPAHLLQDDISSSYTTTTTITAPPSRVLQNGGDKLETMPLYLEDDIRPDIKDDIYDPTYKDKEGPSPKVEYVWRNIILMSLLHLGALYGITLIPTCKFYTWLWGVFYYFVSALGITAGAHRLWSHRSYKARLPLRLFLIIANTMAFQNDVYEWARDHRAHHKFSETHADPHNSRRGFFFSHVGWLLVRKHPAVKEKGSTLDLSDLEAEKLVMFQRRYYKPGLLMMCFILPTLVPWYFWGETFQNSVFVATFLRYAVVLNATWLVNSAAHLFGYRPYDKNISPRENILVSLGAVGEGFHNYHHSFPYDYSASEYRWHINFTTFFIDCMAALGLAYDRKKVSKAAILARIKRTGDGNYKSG
Procedure, shortened: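 Desaturation of [9,10-3H]stearoyl-CoA measured as released [3H]H2O. Water was separated from charcoal-adsorbed substrate by filtration and counted by scintillation. Remaining activity = (compound − background)/(control − background). DMSO wells served as control and pre-stopped wells as background. IC50 was interpolated from the two points bracketing 50%.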

[2] = Solubility of the compound in PBS at pH 7.2; assay type: physicochemical
[3] = Apparent permeability of the compound in human Caco2 cells; assay type: ADME, cell-based; conditions: Caco-2
[4] = tested on: Mus musculus; assay: Ex vivo inhibition of SCD1 in C57BL/6J mouse eyelid assessed as residual activity at 1 mg/kg, po treated for 6 hrs followed by incubation with [14C]stearoyl-CoA substrate for 30 mins by TLC assay relative to control; assay type: organism-based
Procedure, shortened: (§1)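 Male 6-week-old C57BL/6J mice dosed orally as a suspension in 0.5% methylcellulose. Liver or eyelid was taken 6 or 24 h later and homogenized in 100 mM Tris-HCl pH 7.4 with 0.25 M sucrose. S9 was obtained at 10,000 × g, 4 °C. S9 was incubated with [14C]stearoyl-CoA, NADH, MgCl2 and cytochrome b5 at room temperature, 10 min for liver and 30 min for eyelid. Lipids were saponified and run on AgNO3 TLC to quantify stearate and oleate. Result is % of vehicle control.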

[5] = tested on: Mus musculus; assay: Ex vivo inhibition of SCD1 in C57BL/6J mouse liver assessed as residual activity at 10 mg/kg, po treated for 24 hrs followed by incubation with [14C]stearoyl-CoA substrate for 10 mins by TLC assay relative to control; assay type: functional; procedure, shortened: as §1
[6] = tested on: Mus musculus; assay: Ex vivo inhibition of SCD1 in C57BL/6J mouse eyelid assessed as residual activity at 100 mg/kg, po treated for 24 hrs followed by incubation with [14C]stearoyl-CoA substrate for 30 mins by TLC assay relative to control; assay type: organism-based; procedure, shortened: as §1
[7] = target: T2, Cytochrome P450 1A2 (Homo sapiens, UniProt P05177); assay: Inhibition of CYP1A2 (unknown origin); assay type: ADME
T2 sequence (P05177 whole entry): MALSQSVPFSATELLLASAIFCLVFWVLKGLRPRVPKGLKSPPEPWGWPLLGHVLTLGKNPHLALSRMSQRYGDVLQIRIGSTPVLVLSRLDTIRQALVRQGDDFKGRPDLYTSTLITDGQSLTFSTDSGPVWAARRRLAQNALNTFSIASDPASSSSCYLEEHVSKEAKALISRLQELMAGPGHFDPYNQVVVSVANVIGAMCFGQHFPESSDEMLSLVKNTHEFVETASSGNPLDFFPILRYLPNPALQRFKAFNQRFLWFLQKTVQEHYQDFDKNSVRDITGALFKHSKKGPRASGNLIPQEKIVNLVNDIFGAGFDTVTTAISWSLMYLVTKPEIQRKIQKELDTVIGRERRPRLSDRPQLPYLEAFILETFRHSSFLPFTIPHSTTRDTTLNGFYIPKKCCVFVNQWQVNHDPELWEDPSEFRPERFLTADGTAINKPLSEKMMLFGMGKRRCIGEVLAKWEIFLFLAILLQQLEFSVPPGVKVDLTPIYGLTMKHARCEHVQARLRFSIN

[8] = Cmax in Sprague-Dawley rat at 10 mg/kg, po; assay type: ADME, organism-based; parameters: dose 10 mg/kg, route oral; conditions: in vivo
Procedure, shortened: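 Two male Sprague-Dawley rats per route, 10 mg/kg po and 1 mg/kg iv. Cmax, tmax, terminal-phase half-life and AUC0-inf were taken from plasma concentration–time curves. Bioavailability was derived from the po and iv data.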

[9] = AUC (0 to infinity) in Sprague-Dawley rat at 10 mg/kg, po; assay type: ADME, organism-based; parameters: dose 10 mg/kg, route oral, time infinity; conditions: in vivo
[10] = Total clearance in Sprague-Dawley rat at 1 mg/kg, iv; assay type: ADME, organism-based; conditions: in vivo
Procedure, shortened: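 Single intravenous dose of 1 mg/kg, with a parallel oral arm at 10 mg/kg, given to two male animals per species: C57BL/6J mice and Sprague Dawley rats. Total body clearance was derived from the plasma concentration–time profile of the compound.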

[11] = Tmax in C57BL/6J mouse at 10 mg/kg, po; assay type: ADME, organism-based; conditions: in vivo
Procedure, shortened: (§2)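 Two male C57BL/6J mice per route, 10 mg/kg po and 1 mg/kg iv. Plasma concentration–time profiles gave Cmax, tmax, terminal half-life and AUC0-inf. Bioavailability was derived from the po and iv data.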

[12] = Apparent terminal half life in C57BL/6J mouse at 10 mg/kg, po; assay type: ADME, organism-based; conditions: in vivo, read-out: betat1/2(app) (converted); procedure, shortened: as §2
[13] = Metabolic stability in human liver S9 fraction after 1 hr; assay type: ADME, subcellular; conditions: read-out: Stability
[14] = Metabolic stability in rat liver S9 fraction after 1 hr; assay type: ADME, subcellular; conditions: read-out: Stability
[15] = tested on: Rattus norvegicus; assay: Ex vivo inhibition of SCD1 in high sucrose diet Sprague-Dawley rat epididymal adipose tissue treated orally for 6 hrs followed by incubation with [14C]stearoyl-CoA substrate for 10 mins by TLC assay; assay type: organism-based; conditions: po
Procedure, shortened: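 Sprague-Dawley rats on a high sucrose diet, given oral 1 or 10 mg/kg. Liver, epididymal adipose and eyelid were taken 6 h later and homogenized. S9 SCD activity was measured by [14C]stearoyl-CoA conversion to oleate and quantified by AgNO3 TLC imaging. Result is % remaining activity versus control, mean ± SD, n=3.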

[16] = Plasma concentration in high sucrose diet Sprague-Dawley rat at 10 mg/kg, po treated after 6 hrs; assay type: ADME, organism-based
Procedure, shortened: (§3)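 Sprague-Dawley rats on a high sucrose diet, given a single oral 10 mg/kg dose. Plasma, liver and eyelid drug concentrations were measured 6 h later, n=3. Liver/eyelid ratio was taken from the tissue concentrations.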

[17] = Ratio of drug uptake in high sucrose diet Sprague-Dawley rat liver to eyelid at 10 mg/kg, po treated after 6 hrs; assay type: ADME, organism-based; conditions: in vivo; procedure, shortened: as §3

pIC50 [1]: 8.06
solubility [2]: 82 µM (≈ 35.2 µg/mL)
Papp [3]: 43.6 ×10⁻⁶ cm/s
Activity [4]: 97%
Activity [6]: 57%
pIC50 [7]: < 4.30
Cmax [8]: 8 µM
AUC(0-inf) [9]: 16.5 µM·h
clearance [10]: 3.5 mL/min/kg
Tmax [11]: 1 h
half-life [12]: 5.2 h
remaining at 1 h [13]: 91%
remaining at 1 h [14]: 87%
inhibition (INH) [15]: Dose-dependent effect
concentration at 6 h [16]: 0.552 µM
Ratio [17]: 6.3
Structure (SMILES): CCCCc1ccccc1NCc1ccc(C(=O)Nc2nc(CC(=O)O)cs2)s1
Activity [5]: 11%
